Experimental data pooled from the literature.
Lines come from different studies, so protocols differ.
RPS6KA1: Ribosomal protein S6 kinase alpha-1 (RPS6KA1, Homo sapiens, UniProt Q15418)
RPS6KA1 N-terminal kinase domain: Ribosomal protein S6 kinase alpha-1, N-terminal kinase domain (RPS6KA1, Homo sapiens, UniProt Q15418)
RPS6KA1 C-terminal kinase domain: Ribosomal protein S6 kinase alpha-1, C-terminal kinase domain (RPS6KA1, Homo sapiens, UniProt Q15418)

| Compound | target | effect on | action | method | tested at | quantity | result |
| --- | --- | --- | --- | --- | --- | --- | --- |
| CCN(CC)CCNC(=O)c1c(C)[nH]c(/C=C2\C(=O)Nc3ccc(F)cc32)c1C | RPS6KA1 | cell-free assay |  |  | 0.5 µM | remaining signal | 28% |
| Nc1nc(Nc2ccccc2)sc1C(=O)c1c(F)cccc1F | RPS6KA1 | enzyme activity | inhibitor |  | 10 µM | remaining activity | 29% |
| COc1cc(Cl)c(C(=O)N[C@@H](CN[C@H]2CC[C@@H](N)CC2)Cc2ccc(C#N)cc2)cc1-c1ccc(CN[C@H](C)c2ccc(C)cc2)o1 | RPS6KA1 | enzyme activity | inhibitor |  | 1 µM | remaining activity | 85% |
| FC(F)c1nc2ccccc2n1-c1nc(N2CCOCC2)nc(N2CCOCC2)n1 | RPS6KA1 | enzyme activity | inhibitor |  | 10 µM | remaining activity | 95% |
| Nc1cnc(N2CCc3cc(S(=O)(=O)Nc4c(F)cc(Cl)cc4F)cc(N4CCCC4=O)c32)nc1 | RPS6KA1 N-terminal kinase domain | cell-free assay |  | competition with immobilised ligand | 1 µM | remaining binding | 93% |
| C[C@@H]1CCN(C(=O)CC#N)C[C@@H]1N(C)c1ncnc2[nH]ccc12 | RPS6KA1 | cell-free assay | inhibitor |  | 0.5 µM | remaining signal | 90.9% |
| CC(C)(O)c1cncc(-c2nc3ccc(F)cc3n2C2CC2)c1 | RPS6KA1 C-terminal kinase domain | cell-free assay |  | competition with immobilised ligand | 1 µM | remaining binding | 100% |
| O=C(Nc1cnn(-c2csc(C(=O)NC3COC3)c2)c1)Nc1c(F)cccc1Cl | RPS6KA1 | enzyme activity | inhibitor |  | 5 µM | remaining activity | 96.3% |
| C[C@H]1CCN(c2nccc(-c3cnn4ncccc34)n2)C1 | RPS6KA1 C-terminal kinase domain | binding |  | competition with immobilised ligand | 1 µM | remaining binding | 30% |
| C=CC(=O)Nc1cc(Nc2nccc(Nc3cc(Cl)c(F)cc3C(C)(C)O)n2)c(OC)cc1N1CC[C@@H](N(C)C)C1 | RPS6KA1 | enzyme activity | inhibitor |  | 1 µM | inhibition | 9% |
| CN(C)CC#Cc1ccc(OCCCc2sc(N3CCc4cccc(C(=O)Nc5nc6ccccc6s5)c4C3)nc2C(=O)O)c(F)c1 | RPS6KA1 C-terminal kinase domain | cell-free assay |  | competition with immobilised ligand | 1 µM | remaining binding | 93% |
| CN(C)c1nccc(-c2cnn3ncccc23)n1 | RPS6KA1 N-terminal kinase domain | binding |  | competition with immobilised ligand | 1 µM | remaining binding | 100% |
| CCOCCn1cc(C(=O)Nc2ccc(-n3nc(-c4cccnc4)cc3C(F)(F)F)cn2)ccc1=O | RPS6KA1 N-terminal kinase domain | cell-free assay |  | competition with immobilised ligand | 1 µM | remaining binding | 99% |
| CCCS(=O)(=O)Nc1ccc(F)c(C(=O)c2c[nH]c3ncc(-c4ccc(Cl)cc4)cc23)c1F | RPS6KA1 | enzyme activity | inhibitor |  | 1 µM | inhibition | < 10% |
| C[S+]([O-])c1ccc(-c2nc(-c3ccncc3)c(-c3ccc(F)cc3)[nH]2)cc1 (centres unmarked) | RPS6KA1 | cell-free assay |  |  | 0.5 µM | remaining signal | 99.9% |
| COc1cc(/C=C/C(=O)CC(=O)/C=C/c2ccc(O)c(OC)c2)ccc1O | RPS6KA1 | enzyme activity | inhibitor |  | 1 µM | activity vs control | 53% |
| O=C(NC[C@@H]1[C@H]2CN(C(=O)OCc3cc(C(F)(F)F)cc(C(F)(F)F)c3)C[C@@H]12)c1ccc2[nH]nnc2c1 | RPS6KA1 N-terminal kinase domain | cell-free assay |  | competition with immobilised ligand | 1 µM | remaining binding | 94% |
| Cc1cnc(NC2CCOCC2)nc1-n1cnc(C(=O)NC(CN)c2cc(F)cc(Cl)c2)c1 (centres unmarked) | RPS6KA1 | enzyme activity | inhibitor | radiometric | 1 µM | remaining activity | 44% |
| CCS(=O)(=O)c1cc2cc(C[C@@](O)(CC(C)(C)c3ccc(F)cc3C(N)=O)C(F)(F)F)[nH]c2cn1 | RPS6KA1 C-terminal kinase domain | cell-free assay |  | competition with immobilised ligand | 1 µM | remaining binding | 0% |
| Cc1ccc(C(=O)NCc2ccsc2)cc1C#Cc1cn(C(C)C)c2ncnc(N)c12 | RPS6KA1 | enzyme activity | inhibitor |  | 1 µM | activity vs control | 101% |
| CC/C(=N\NC(=O)NCc1cccc(O)c1)c1ccc(O)c(C)c1O | RPS6KA1 | enzyme activity | inhibitor |  | 0.1 µM | inhibition | 72.1% |
| COc1cc2ncnc(Nc3ccc(Oc4ccccc4)c(C)c3C)c2cc1OC | RPS6KA1 | enzyme activity | inhibitor |  | 1 µM | inhibition | -2% |
| Nc1ncnc2occ(-c3ccc(NC(=O)Nc4cc(C(F)(F)F)ccc4F)cc3)c12 | RPS6KA1 N-terminal kinase domain | cell-free assay | inhibitor |  | 20 µM | remaining signal | 2% |
